From PubChem
ERAP1 inh – blocks human ERAP1 aminopeptidase activity | Q9NZ08 | inhibition, % at 10.7 µM | 0.15% of 340,000 active | recombinant ERAP1, Leu-AMC fluorescence, 60 min;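 active means mean replicate inhibition of at least 30%, or all replicates individually reaching that 30% level; inactive means mean below 30% and not every replicate reaching it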;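 further: 0% = neutral control wells and 100% = L-leucinethiol positive control wells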
Target sequence (Q9NZ08 whole entry, looked up): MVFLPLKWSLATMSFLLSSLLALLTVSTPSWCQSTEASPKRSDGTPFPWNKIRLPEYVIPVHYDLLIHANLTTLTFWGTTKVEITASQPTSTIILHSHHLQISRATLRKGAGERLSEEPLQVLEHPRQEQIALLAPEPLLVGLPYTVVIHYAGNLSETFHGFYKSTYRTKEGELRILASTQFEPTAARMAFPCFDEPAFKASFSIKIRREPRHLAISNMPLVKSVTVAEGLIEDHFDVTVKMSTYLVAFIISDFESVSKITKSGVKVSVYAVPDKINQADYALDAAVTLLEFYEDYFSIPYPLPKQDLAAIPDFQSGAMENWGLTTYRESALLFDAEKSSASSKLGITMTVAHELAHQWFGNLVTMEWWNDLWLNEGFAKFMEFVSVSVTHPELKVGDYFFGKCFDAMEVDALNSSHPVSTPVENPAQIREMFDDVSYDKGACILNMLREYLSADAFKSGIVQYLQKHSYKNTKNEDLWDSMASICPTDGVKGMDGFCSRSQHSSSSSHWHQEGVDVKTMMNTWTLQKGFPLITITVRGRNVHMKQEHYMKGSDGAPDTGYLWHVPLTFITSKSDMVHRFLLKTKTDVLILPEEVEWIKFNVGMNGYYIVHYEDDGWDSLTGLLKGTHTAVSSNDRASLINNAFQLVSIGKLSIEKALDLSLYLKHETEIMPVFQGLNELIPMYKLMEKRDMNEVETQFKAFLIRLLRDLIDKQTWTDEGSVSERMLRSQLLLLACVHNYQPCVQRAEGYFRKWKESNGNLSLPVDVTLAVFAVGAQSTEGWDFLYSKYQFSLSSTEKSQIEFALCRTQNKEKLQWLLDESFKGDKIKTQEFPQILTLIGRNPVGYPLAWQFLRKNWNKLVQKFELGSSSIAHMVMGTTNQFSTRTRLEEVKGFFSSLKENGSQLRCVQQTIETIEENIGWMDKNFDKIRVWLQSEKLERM
F508del corr – CFTR F508del correction in bronchial cells; CFBE cells, YFP halide quenching; stimulated with forskolin plus potentiator P3; % fluorescence drop versus neutral controls; activity (quench increase), % at 7.58 µM; 0.36% of 350,000 active;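 active means mean added fluorescence quench of at least 8% versus neutral control, with both replicates also reaching 8%; inconclusive means only one of the mean or replicate conditions met; inactive means mean below 8% and not both replicates reaching 8%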;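 further: cells transiently co-express mutant CFTR-F508del with the halide-sensitive YFP; corrector assay measuring rescue of mutant channel to the surface after 24 h compound exposure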
E-sel inducer – E-selectin induction on HUVECs. P16581. HUVEC E-selectin immunofluorescence imaging; normalized: neutral wells 0, TNF-alpha wells 100. activation, % at 7.58 µM. 0.37% of 260,000 active. AID 686992;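 active means mean E-selectin-positive cell signal at least 10% of the positive control, reached in at least 60% of replicates, without over 20% cell loss; inconclusive means no rule given, readout overlaps actives, possibly toxicity-flagged; inactive means the rest, including those meeting only one limit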
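Assay system: HUVEC, human umbilical vein endothelial cells / Amount: 3,000 HUVEC/well / Controls: TNF-alpha positive control, DMSO neutral control / Compound dosing: single concentration / Medium: EGM-2 over gelatin coat / Evaluation: percent E-selectin-positive cells / Signal: immunofluorescence imaging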
DENV2 CPE – DENV2-induced cell death inhibition; DENV2-infected cells, cytopathic effect rescue, plate reader; CPE inhibition, % at 9.99 µM; 1.7% of 350,000 active; in the data active means CPE inhibition above about 20%, passing the limit was not always enough; inconclusive means no clear call, values can overlap the other calls; tested in BHK-21 cells;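 further: 0% = median of neutral control wells and 100% = median of positive control wells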
INS-1E GSIS act – GLuc luminescence reporter in INS-1E cells, primary screen for activators of glucose-dependent secretion of insulin; INS-1E GLuc reporter insulin secretion, 2-3 h; activation, % at 16.6 µM; 0.61% of 370,000 active;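 active means lowest replicate activation of at least 40%, so every replicate reaches that level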;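 further: 0% = median of neutral control wells and 100% = median of IBMX positive control wells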
miR122 inh – miR-122 inhibition in Huh7 cells; Huh7 miR-122 Renilla luciferase sensor, 48 h; neutral wells = 0, positive control = 100; activation (reporter increase), % at 12.5 µM; 0.3% of 340,000 active;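 active means mean replicate activation score at least 90 and every replicate individually at or above 90; inconclusive means only one of the two criteria met; inactive means neither criterion met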;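 further: higher luciferase means less miR-122 activity so hits act as miR-122 inhibitors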
The depositor's hits bear a star; ? = inconclusive; . = no result shown; ! = not active in a repeat; [ ] = another dose, or the depositor's remark. In the library only some 2.6% were active in any assay of this set; here they are far more common.

SMILES | ERAP1 inh | F508del corr | E-sel inducer | DENV2 CPE | INS-1E GSIS act | miR122 inh
NC(c1csc(Nc2ccc(C(=O)NCCO)cc2)n1)C1CCCCC1 (stereo unspecified) | 6 | -2 | 0 | 22* | -8 | .
COc1ccccc1-c1ccc2c(c1)O[C@@H](CN(C)C(=O)c1ccccc1)[C@@H](C)CN([C@@H](C)CO)S2(=O)=O | 2 | . | 0 | -2 | -23 | -3[16.7 µM]
COc1ccc(C(=O)O/N=C(\N)c2ccc(OC)c(OC)c2)c(OC)c1 | . | . | . | . | . | 0
COc1ccc(CCNC(=O)COC(=O)c2ccc(C)s2)cc1OC | 1 | -1 | 0 | -2 | 42* | .
C[C@@H]1CN([C@H](C)CO)C(=O)c2cccc(NC(=O)c3ccncc3)c2O[C@@H]1CN(C)C(=O)Nc1ccccc1 | 0 | -1 | 0 | 54* | 9 | 0[16.7 µM]
COc1ccccc1NC(=O)N1CC(=O)N2[C@H](C1)[C@@H](c1ccc(-c3ccc(F)cc3)cc1)[C@@H]2CO | -1 | 3 | 0 | 7 | -26 | .
COc1cc(/C=C/C(=O)OCC(=O)c2ccc3c(c2)NC(=O)CO3)ccc1OC(F)F | 37* | 2 | . | -3 | 20 | 2
O=C(N[C@H]1CC[C@H](CCNS(=O)(=O)c2ccccc2Cl)O[C@H]1CO)c1ccc(F)cc1 | -1 | -3 | 0 | -14 | 0 | .
COc1ccc(NC(=O)Cn2cnc3ccccc3c2=O)cc1OC | 1 | 4 | . | 6 | 0 | .
CC(C)CN(C(=O)COC(=O)c1cccc2ccccc12)c1c(N)n(Cc2ccccc2)c(=O)[nH]c1=O | 2 | -1 | 3 | -4 | -9 | .
COc1ccc2c3c(n(C)c2c1)[C@H](CO)N(C(=O)C1CCC1)CC31CN(Cc2cccc(F)c2)C1 | 4 | 0 | 0 | 22* | 0 | .
C[C@H](CO)N1C[C@H](C)[C@@H](CN(C)Cc2ccc3c(c2)OCO3)Oc2ccc(NC(=O)Cn3cnnn3)cc2C1=O | 0 | 2 | -9 | 14 | 26 | 6[16.7 µM]
Cc1ccccc1S(=O)(=O)N1CC[C@@H]2[C@H](CO)Nc3ccc(-c4ccccc4F)cc3[C@@H]21 | -1 | -2 | -1 | 43* | -7 | 28[16.7 µM]
C[C@H](CO)N1C[C@H](C)[C@@H](CN(C)C(=O)Nc2cccc3ccccc23)OCCCC[C@H](C)Oc2ccc(NS(=O)(=O)c3ccc(F)cc3)cc2C1=O | -5 | -4 | 0 | 39* | -9 | -12[16.7 µM]
CO[C@H]1CN(C)C(=O)c2ccc(NC(=O)Nc3ccccc3F)cc2OC[C@H](C)N(C)C[C@H]1C | -2 | 2 | 0 | 33* | 4 | 5[16.7 µM]
CCN1/C(=C/C=C/c2oc3ccc(-c4ccccc4)cc3[n+]2CC)Oc2ccc(-c3ccccc3)cc21 | -2 | -35 | 218* | -3 | 5 | -11
O=C(Nc1ccccc1F)N1CC(=O)N2[C@H](CO)[C@@H](c3ccc(C#Cc4ccc(F)cc4)cc3)[C@@H]2C1 | 1 | 2 | 0 | 22* | -33 | .
C[C@@H]1CN([C@H](C)CO)C(=O)c2cc(NC(=O)Nc3ccc(C(F)(F)F)cc3)ccc2O[C@H]1CN(C)Cc1ccncc1 | -1 | -2 | . | 33* | -11 | 12[16.7 µM]
CC(C)CC#Cc1ccc([C@H]2[C@@H](CO)N3C(=O)CN(C(=O)Nc4cc(F)ccc4F)C[C@@H]23)cc1 | 2 | 1 | 1 | 1 | -5 | .
Nc1ccn(CC(=O)NCc2ccc3c(c2)OCO3)c(=O)n1 | 1 | -1 | 0 | -2 | 19 | -4
Cc1nc2cc(NS(=O)(=O)c3ccccc3F)ccc2s1 | -2 | -2 | 6 | 2 | -21 | .
COc1ccc(S(=O)(=O)Nc2ccc3c(c2)C(=O)N([C@@H](C)CO)C[C@H](C)[C@@H](CN(C)C(=O)Nc2cccc4ccccc24)OCCCC[C@@H](C)O3)cc1 | -2 | -4 | 0 | 26* | 4 | .
C[C@H](CO)N1C[C@H](C)[C@@H](CN(C)C)Oc2cc(C3=CCCCC3)ccc2S1(=O)=O | . | -4 | -1 | . | -3 | 10[16.7 µM]
COc1ccc(C(=O)c2cc([N+](=O)[O-])ccc2N2CCOCC2)cc1 | 2 | 11* | 5 | -8 | 0 | .
C[C@H](CO)N1C[C@H](C)[C@@H](CN(C)Cc2ccccc2)Oc2ccc(NC(=O)Nc3ccccc3)cc2CC1=O | 1 | 2 | . | 25* | -10 | -6[16.7 µM]
SMILES | ERAP1 inh | F508del corr | E-sel inducer | DENV2 CPE | INS-1E GSIS act | miR122 inh
CC(C)CC#Cc1ccc2c(c1)O[C@@H](CN(C)C(=O)C1CCCCC1)[C@@H](C)CN([C@H](C)CO)S2(=O)=O | -3 | 5 | -1 | -5 | -9 | -5[16.7 µM]
C[C@H](CO)N1C[C@H](C)[C@H](CN(C)C(=O)CN(C)C)Oc2ncc(C#Cc3ccccc3)cc2C1=O | 0 | -1 | 2 | 51* | 16 | -4[16.7 µM]
CN(C)C(=O)[C@@H]1[C@@H](CO)[C@@H]2Cn3c(cccc3=O)[C@@H]2N1CC1CCCC1 | . | 0 | 0 | . | 11 | -5[16.7 µM]
O=C(CCCn1c(=O)oc2ccccc21)Nc1ccccc1 | -4 | -1 | 0 | -1 | -8 | 5
CC(OC(=O)c1cccs1)C(=O)NC1CCCCC1C (stereo unspecified) | 3 | 29* | -1 | 2 | 14 | -9
CN(C)CCn1c2ccccc2c2nc3ccc([N+](=O)[O-])cc3cc21 | 1 | 13* | -9 | -11 | -6 | -16
Cc1ccccc1-c1cnc2c(c1)C(=O)N([C@H](C)CO)C[C@H](C)[C@H](CN(C)C(=O)c1cccnc1)O2 | 0 | 4 | 1 | -3 | 13 | -5[16.7 µM]
C[C@H]1CN([C@@H](C)CO)C(=O)c2cc(NC(=O)NC3CCCCC3)ccc2O[C@@H]1CN(C)C(=O)Nc1ccccc1 | -2 | -2 | 0 | -1 | 16 | 93*[16.7 µM]
O=C(C[C@@H]1CC[C@@H]2[C@H](COC[C@H](O)CN2C(=O)c2ccccc2)O1)NCc1ccc(-c2ccccc2)cc1 | 2 | 1 | 1 | -3 | -9 | 1[16.7 µM]
COc1ccc(-c2ccc(C3[C@@H]4CN(Cc5cccc(OC)c5)C[C@H]3N4)cc2)cc1 (stereo partly specified) | -2 | -17 | 0 | -1 | 51*! | .
CCS(=O)(=O)Nc1ccc(-c2cc(-c3ccccc3)c3cc(C)ccc3n2)cc1 | . | 3 | 10 | . | 110* | .
O=C(C[C@H]1C=C[C@H](NS(=O)(=O)c2ccc(F)cc2)[C@H](CO)O1)N1CCC(Cc2ccccc2)CC1 | -4 | -1 | 0 | -7 | -26 | .
C[C@@H]1CN([C@H](C)CO)C(=O)c2cc(NC(=O)Cc3cn(C)c4ccccc34)ccc2O[C@@H]1CN(C)Cc1ccc(Cl)c(Cl)c1 | -1 | 8.1* | 3 | 2 | -12 | -8[16.7 µM]
O=C(NC(=S)NCC1CCCO1)c1ccc(Cl)cc1Cl (stereo unspecified) | . | . | . | . | 56* | -10
COc1ccc(NC(=O)Nc2ccc3c(c2)C(=O)N([C@H](C)CO)C[C@@H](C)[C@H](CN(C)S(=O)(=O)c2ccc(OC)cc2)O3)cc1 | 3 | -2 | 1 | -8 | -13 | 18[16.7 µM]
Clc1ccccc1-c1cc2nc(NCCCn3ccnc3)ccn2n1 | -1 | 3 | 0 | 32* | -2 | 1
